For 37 variants, yeast fitness results are on record in the RNAGym collection of RNA variant scans (doi:10.1126/science.aae0568).

Variants at the floor of the assay were thinned out. A value given as a limit tells only on which side of the number the result lay.

First the molecules themselves.
B1: tRNA (parent)
chain: GUUCCGUUGGCGUAAUGGUAACGCGUCUCCCUCCUAAGGAGAAGACUGCGGGUUCGAGUCCCGUACGGAACG

In this series the parent is B1. Kind of series: yeast fitness relative to wild type (ratio to wild type); higher = fitter; tRNA-Arg(CCU), competitive growth, 37 C, YPD. The gist of the method: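 Changes in genotype frequencies gave Darwinian fitness relative to wild type. Frequencies were read by 100-nucleotide paired-end sequencing of gene amplicons before and after pooled Saccharomyces cerevisiae strains, carrying tRNA-Arg(CCU) gene variants at the native locus, were competed in YPD at 37°C for 24 hours in six replicates. A genotype was kept only with ≥ 100 starting reads, and estimates < 0.5 were set to 0.5.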
Take GUUCCGUUGGCGUAAUGGUAACGCGUAUCCCUCCUAAAGAGAAGACUGCGGGUUCGAGUCCCGUACGGAACG [C27A G38A]: the yeast fitness was 0.798.

With GUUCCGUUGGCGUAAUGGUAACGCGUAUCCCUCCUAAGGAGAAGACUGCGGGUUCGGGUCCCAUACGGAACG [C27A A57G G63A], the yeast fitness is 0.551. Consider GUUCCGUUGGCGUAAUGGUAACGCGUAUCCUUCCUUAGGAGAAGCCUGCGGGUUCGAGUCCCGUACGGAACG [C27A C31U A36U A45C], for which the yeast fitness was at most 0.5.

Consider GUUCCGUUGGCGUAAUGGUAACGCGUAUCCCUCCUAAGGAGUAGACUGCGGGUUCGAGUCCCGUACGGAACG [C27A A42U], for which the yeast fitness is 0.702.

In the case of GUUCCGUUGGCGUAAUGGUAACGCGUAUGCCUCCUAAGGAGAAGACUGGGCGUCCGAGUCCCGUACGGAACG [C27A C29G C49G G51C U54C], the yeast fitness is at most 0.5.

For GUUCCGUUGGCGUAAUGGUAACGCGUAUCCCUCCUAAGGAGAAGUCUGCGGGUUCGAGUGCCAUUUGGAACG [C27A A45U C60G G63A A65U C66U], the yeast fitness is at most 0.5.

Regarding GUUCCGUUGGCGUAAUGGUAACGCGUAACCCUCCUAAGGAAAAGACUACGGGUUCGAGUCCCGUGCGGAACG [C27A U28A G41A G48A A65G], the yeast fitness was at most 0.5.

Consider GUUCCGUUGGCGUAAUGGUAACGCGUAUCCCUCCUAAGCAGAAGACUGCGGGUUCGAGUCCCGUACGGAACG [C27A G39C], for which the yeast fitness worked out at 0.616. Next, GUUCCGUUGGCGUAAUGGUAACGCGUAUCCCUCCUAAGGAGAAGACUGCGGGUUCCAGUCCCGUAGGGAACG [C27A G56C C66G]: at most 0.5; GUUCCGUUGGCGUAAUGGUAACGCGUAUCCGUCCUAAGGAGAAGACUGCGGGUUCGAGUGCCGUACGGAACG [C27A C31G C60G]: 0.537. For GUUCCGUUGGCGUAAUGGUAACGCGUAUCCCUCCUAAGGAGAAGACUGCGGGUUCGAGUUCCGUACGGGACG [C27A C60U A69G], the yeast fitness was at most 0.5. As to GUUCCGUUGGCGUAAUGGUAACGCGUAUCCCUCCUAAGGACACGACUGCGGGUUCGAGUCCCGUAUGGAACG [C27A G41C A43C C66U], the yeast fitness was 0.517. On to GUUCCGUUGGCGUAAUGGUAACGCGUAUCCCUCCUAAGGAGAAGACUGGGGGUUCGAGUCCCGUACGGAACG [C27A C49G], for which the yeast fitness worked out at 0.876. For GUUCCGUUGGCGUAAUGGUAACGCGUAUCCCUCCUAAGGAGAAGAUUGCGGGUUCGAGUCCCGUACAGAACG [C27A C46U G67A], the yeast fitness worked out at 0.699. On to GUUCCGUUGGCGUAAUGGUAACGCGUAUCCCUCCUAAGGAGAAGAAUGCGGGUUCGAGUCCCGUAUGGAACG [C27A C46A C66U], for which the yeast fitness was determined as 0.704. With GUUCCGUUGGCGUAAUGGUAACGCGUAUGCCUCCUAAGGAGAAGACUGCGGGUUCGAGUCCCGUACGGAACG [C27A C29G], the yeast fitness stood at 0.702. Regarding GUUCCGUUGGCGUAAUGGUAACGCGUAUCCCUCUUAAGGAGCAGACUGCGGGGUCGAGUCCCGUAUGGAACG [C27A C34U A42C U53G C66U], the yeast fitness is 0.536.

Regarding GUUCCGUUGGCGUAAUGGUAACGCGUAUCCCUCCUAAGGAGAAGACUGCGGGUUCGAGUCGCGUACGGGACG [C27A C61G A69G], the yeast fitness was at most 0.5.

With GUUCCGUUGGCGUAAUGGUAACGCGUAUCCCUCCUAAGGAGAUGACUGCGGGUUCGAGUCCCGCACGGAACG [C27A A43U U64C], the yeast fitness worked out at 0.628.

Take GUUCCGUUGGCGUAAUGGUAACGCGUAUCCCUCCUAAGGAGAAGUCUGCGGGUUCGAGUCCCGUACGGAACG [C27A A45U]: the yeast fitness worked out at 0.839.

For the variant GUUCCGUUGGCGUAAUGGUAACGCGUAUCCCUCCUAAGGAGAAGACUGCGGAUACGAGUCCCGUACGGAACG [C27A G52A U54A], the yeast fitness was at most 0.5. With GUUCCGUUGGCGUAAUGGUAACGCGUAUCCUUCCUAAGGAGAGGACUGCGGGUUCGAGUCUCGUCCGGAACG [C27A C31U A43G C61U A65C], the yeast fitness was 0.501. As for GUUCCGUUGGCGUAAUGGUAACGCGUAUCCCUCCUAAGGAGAAGACUGCAGGUUCGAGUCCCGUACGGUACG [C27A G50A A69U], the yeast fitness is 0.566. Next, GUUCCGUUGGCGUAAUGGUAACGCGUAUACCUCCUAAGGAGAAGACUGAGGGUUCGAGUCCCGUACGGAACG [C27A C29A C49A]: at most 0.5; GUUCCGUUGGCGUAAUGGUAACGCGUAUCGCUCCUAAGGACAAGACUGCGGGUUCGAGUCCCGUACGGAACG [C27A C30G G41C]: at most 0.5. Regarding GUUCCGUUGGCGUAAUGGUAACGCGUAUCCCUCCUAAGGACAAGACUGCGGGUUCGUGUCCCGUACGGAACG [C27A G41C A57U], the yeast fitness was 0.611.

Regarding GUUCCGUUGGCGUAAUGGUAACGCGUAUCCCUCGUAAGGAGAUGACUGCGGGUUCGCGUCCCGUACGGAACG [C27A C34G A43U A57C], the yeast fitness is at most 0.5. For GUUCCGUUGGCGUAAUGGUAACGCGUAUCGCUCCUAAGGAGCAGACUGCGGGUUCGAGUCGCGUACGGAACG [C27A C30G A42C C61G], the yeast fitness was found to be 1.01. For GUUCCGUUGGCGUAAUGGUAACGCGUAUCCCUCCUAAGGAGAAGACUGCGGGUUCGAGUGCCGCACGGAACG [C27A C60G U64C], the yeast fitness was 0.779. As to GUUCCGUUGGCGUAAUGGUAACGCGUAUCGCUCCUAAGGACAAGACUGCGGGUUCGAGUCGUGUAUGGUACG [C27A C30G G41C C61G C62U C66U A69U], the yeast fitness is at most 0.5. On to GUUCCGUUGGCGUAAUGGUAACGCGUAUCCCUCCUAAUGAGAAGGCUCCGGGUUCGAGUCCCGUACGGAACG [C27A G38U A45G G48C], for which the yeast fitness was at most 0.5. Next, GUUCCGUUGGCGUAAUGGUAACGCGUAUCCCUCCUAAGGAGAAGACUGCGGGUUGGAGUCCCGUACGGAACG [C27A C55G]: 0.646; GUUCCGUUGGCGUAAUGGUAACGCGUAUCCCUCCUAAGGACAAGACUGCGGGUUCGAGUCCCGUACGGAACG [C27A G41C]: 1.18; GUUCCGUUGGCGUAAUGGUAACGCGUAUCCUUCCUAAGGAGAUGACUGCGGGUUCGAGUCCCGUACGGAACG [C27A C31U A43U]: 0.961. For GUUCCGUUGGCGUAAUGGUAACGCGUAUCCCUCCUAAGGAGAAGACUGCGGGUUCGAGUCACGUACCGAACG [C27A C61A G67C], the yeast fitness was at most 0.5.

Consider GUUCCGUUGGCGUAAUGGUAACGCGUAUCCCUCCUAAGGGGAAGACUGCGGGUUCGAGUCCCGUACGGUACG [C27A A40G A69U], for which the yeast fitness stood at 0.582. For the variant GUUCCGUUGGCGUAAUGGUAACGCGUAUCCAUCCUAAGGAGAAGACUGCGGGUUCGAGUCCCGUACGGAACG [C27A C31A], the yeast fitness was 0.758.
